# Bioassay records deposited in PubChem by several laboratories.
# The list is not random: actives were taken first. Their share in the collection is about 5.8%.
# Rev-RRE block: HIV-1 Rev-RRE binding inhibitors, primary screen, biochemical, FRET, protein-RNA interaction. P05866. Rev peptide-RRE RNA binding. inhibition, % at 8 µM. actives 0.79% (n = 97,000). AID 704, 2007;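 active = inhibition above the screen-wide mean plus 3 SD, cut at about 35% in these data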;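 also: 0% = median DMSO wells and 100% = median Neomycin B control wells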
# Target sequence (P05866 whole entry, looked up): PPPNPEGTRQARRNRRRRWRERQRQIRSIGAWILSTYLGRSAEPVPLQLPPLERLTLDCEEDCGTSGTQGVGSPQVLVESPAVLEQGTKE
#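 Material: labelled RRE RNA duplex and labelled Rev peptide / Buffer or medium: HEPES pH 7.5 salt buffer with EDTA / Compound dosing: single point, 8 µM final nominal compound concentration / Benchmarks: DMSO low control, neomycin B high control / Timing: 5 min preincubation and 15 min binding, 25 °C / Technique: FRET fluorescence readout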
# FAK blocker: FAK kinase inhibitors, primary screen, biochemical; Focal adhesion kinase 1 (Homo sapiens), Q05397; biochemical FAK kinase activity assay; inhibition, %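 (tested at 7 µM)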; actives 0.84% (n = 97,000); AID 727, 2007; in the data active = inhibition above about 19%;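 also: 0% = DMSO and 100% = reference compound high control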
# PLK1 kinase inh: human PLK1 kinase inhibitors, primary screen, biochemical, TR-FRET. actives 0.53% (n = 97,000). recombinant PLK1 kinase, TR-FRET peptide phosphorylation. inhibition, % at 10 µM. AID 619, 2007;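 active = inhibition of 50% or more in the single-concentration screen; inactive = inhibition below 50%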;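 also: 0% = DMSO max control and 100% = H-89 dihydrochloride min control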
# Target sequence (P53350 whole entry, looked up): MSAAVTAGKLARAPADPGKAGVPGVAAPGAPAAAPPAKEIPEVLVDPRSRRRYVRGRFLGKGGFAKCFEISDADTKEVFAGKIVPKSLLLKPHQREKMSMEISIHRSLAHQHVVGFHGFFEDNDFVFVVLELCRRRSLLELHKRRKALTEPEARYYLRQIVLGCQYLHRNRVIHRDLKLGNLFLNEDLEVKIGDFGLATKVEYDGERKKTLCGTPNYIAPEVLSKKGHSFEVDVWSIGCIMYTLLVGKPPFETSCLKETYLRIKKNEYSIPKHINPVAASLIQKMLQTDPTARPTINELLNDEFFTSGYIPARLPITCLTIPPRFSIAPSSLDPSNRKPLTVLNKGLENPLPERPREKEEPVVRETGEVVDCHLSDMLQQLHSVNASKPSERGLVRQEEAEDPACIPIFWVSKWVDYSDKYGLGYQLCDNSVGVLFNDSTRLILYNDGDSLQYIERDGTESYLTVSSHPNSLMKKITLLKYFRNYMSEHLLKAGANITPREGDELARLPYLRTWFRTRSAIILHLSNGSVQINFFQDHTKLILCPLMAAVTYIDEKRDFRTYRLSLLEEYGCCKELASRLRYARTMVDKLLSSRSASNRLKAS
# PTK2B oligo ant: antagonists of Pyk2 self-association, primary screen, Q293 cells, FERM NanoBiT luminescence, HTS | Protein-tyrosine kinase 2-beta (Homo sapiens), Q14289 | z-score (the deposit names both 25 µM and 10 µM) | actives 0.83% (n = 99,000) | AID 1347419, 2020 | active compounds read low;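 active = Z-score of -3 or lower, scaled per plate to the spread of control and sample wells; inactive = z-score above -3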;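 also: negative z-score means lost luminescence so less FERM oligomerization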
# Cav32 inh: Cav3.2 calcium influx blockers – cell-based, Fluo-4 calcium fluorescence, FDSS, MLSMR library, primary screen. AID 449739, 2010. actives 4% (n = 100,000). B-score at 10 µM. Cav3.2-expressing cells; active compounds read low;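 active = single-dose well whose peak fluorescence ratio is a statistical outlier from its plate by either plate-standardised score or position-corrected B-score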
# PLK1 PBD inh: Plk1 polo box domain binding inhibitors, primary screen, biochemical, fluorescence polarization; inhibition, %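 (tested at about 20 µM)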; Serine/threonine-protein kinase PLK1 (Homo sapiens), P53350; Plk1 PBD phosphopeptide binding; actives 0.13% (n = 97,000); in the data active = inhibition above about 34%, passing the limit was not always enough
# Active calls of the source: *; . = no result shown; [ ] = another dose, or the depositor's remark.
SMILES,Rev-RRE block,FAK blocker,PLK1 kinase inh,PTK2B oligo ant,Cav32 inh,PLK1 PBD inh
CCNC(=S)NNC(=O)c1cc(-c2cc(C)ccc2C)nc2ccccc12,3.1,-11.1,-13.1,1.51,-1.11,43.0
Cn1c(=O)c2c(nc(NCc3cccnc3)n2Cc2ccc(Cl)cc2)n(C)c1=O,-2.9,-0.5,33.7,-1.18,-7.19*,13.9
Cc1n[nH]c(C)c1S(=O)(=O)N1CCN(C2CCCCC2)CC1,5.3,-0.7,-9.7,-0.99,-0.229,-0.4
COc1ccc(N(CC(=O)Nc2ccc3c(c2)OCO3)S(=O)(=O)c2ccccc2)c(OC)c1,10.4,-3.6,-10.1,-3.23*,-2.59,-2.2
COCC(=O)Nc1nc2n(n1)C(c1ccc(Cl)cc1)CC(c1ccc(OC)cc1)N2 (stereo unspecified),36.1*,-1.7,-7.3,-1.6,-1.11,-8.8
CCOC(=O)c1c(C)n(C)c2ccc(OCC(O)CN3CCC(C)CC3)cc12 (stereo unspecified),0.2,2.3,-3.4,.,-5.29*,15.3
O=C(Nc1cccc(-c2nnn(CC(=O)N3CCc4ccccc4C3)n2)c1)C1CCC1,9.4,-1.1,-1.6,-0.6,-4.45*,-13.9
CCN(CC)c1ccc(C=N/C(C#N)=C(\N)C#N)cc1,53.1*,4.8,7.0,-1.2,-0.0828,-4.5
CCOc1ccc(Cl)cc1S(=O)(=O)N1CCN(c2ccc(F)cc2)CC1,19.6,-0.1,-7.4,-2.68,-3.67*,4.0
COC(=O)C(Cc1cnc(Cl)s1)(C(=O)OC)c1ccc(C(F)(F)F)cc1[N+](=O)[O-],14.8,-0.8,-9.1,-2.02,-8.63*,14.6
O=C(COc1ccccc1)Nc1nc2ccccc2[nH]1,0.8,1.9,-4.5,0.91,-1.22,-2.9
COc1ccc(-c2noc(CCC(=O)N3CCN(c4cccc(C(F)(F)F)c4)CC3)n2)cc1,6.8,3.8,-6.7,-0.11,-4.81*,-4.1
O=C(c1cc(NC(=O)C23CC4CC(CC(C4)C2)C3)cc(NC(=O)C23CC4CC(CC(C4)C2)C3)c1)N1CCCCC1,0.0,-0.8,-7.8,.,-8*,15.8
CC(C)C(NC(=O)CNC(=O)OC(C)(C)C)C(=O)NCc1ccccc1 (stereo unspecified),-2.0,-7.8,-9.6,1.41,0.57,-7.5
CC(C)(C)c1ccc(OCC(=O)NC2CCS(=O)(=O)C2)cc1 (stereo unspecified),0.4,-0.6,-8.8,0.71,0.367,14.8
Cc1c(C(=O)NCc2ccc3c(c2)OCO3)oc2ccc(S(=O)(=O)N3CCC(C)CC3)cc12,1.3,-0.9,1.0,0.54,-4.79*,11.3
N#Cc1cccc(C(c2nnnn2C2CCCC2)N2CCCCCC2)c1 (stereo unspecified),8.9,-4.7,-13.8,-0.39,-4.24,-43.7
COc1c(F)c(F)c(C(=O)Nc2ccc(N3CCN(C(C)=O)CC3)c(Cl)c2)c(F)c1F,6.4,1.7,-18.1,-1.18,-1.23,6.9
O=C(CCC1COc2ccccc2O1)NCC1COc2ccccc2O1 (stereo unspecified),6.7,-0.5,-9.2,-0.18,-9.64*,-2.0
CSc1nsc(/C=C/Nc2cccc(Cl)c2)c1C#N,32.0,0.8,0.5,-0.57,-0.0205,-20.0
COc1ccc(-c2ccc(C#N)c(SCC(=O)OCc3ccccc3)n2)cc1OC,8.7,-2.4,-12.6,1.09,-0.435,-21.2
N#CCC(=O)N/N=C/c1ccc(Sc2nc3ccccc3s2)o1,-1.0,8.3,-15.3,-0.3,-5.28*,-16.0
Clc1ccc(Cn2ncc3c(NCc4ccccc4)ncnc32)cc1,17.3,0.6,10.8,-1.93,-6.86*,33.3
CCOC(=O)c1cccc(NC(=O)CN(c2ccc(OC)cc2)S(=O)(=O)c2c(C)noc2C)c1,0.6,-1.1,-6.5,-0.99,-4.88*,-13.6
Cc1ccc(/C=N/NC(=O)c2cc(C3CC3)nc3ccccc23)o1,.,.,.,0.66,.,.
SMILES,Rev-RRE block,FAK blocker,PLK1 kinase inh,PTK2B oligo ant,Cav32 inh,PLK1 PBD inh
c1ccc(CC2CCN(c3nc(N4CCOCC4)nc(N4CCOCC4)n3)CC2)cc1,4.9,0.0,-9.7,.,.,-20.9
COc1cccc(CN(Cc2ccco2)C(c2ccc(F)cc2)c2nnnn2C(C)(C)C)c1 (stereo unspecified),9.5,5.9,-7.5,-0.71,-1.76,-2.8
O=C(CSc1nc2ccccc2n1Cc1ccccc1)N/N=C/c1ccco1,8.2,-1.5,-14.9,-0.76,-3.99*,-11.0
CCOC(=O)c1cccc(NC(=O)CSc2nnc(CNc3ccc(C)cc3)n2CC)c1,-1.7,5.5,6.6,-0.06,-4.11*,17.8
COc1ccc(NC(=O)CCn2cccc2)cc1,-0.8,-7.0,-5.7,0.72,0.257,-13.6
CCNc1oc(COc2cccc(C)c2)nc1C#N,-0.5,0.3,-8.2,-0.09,-0.207,15.9
O=C(c1cc2ccccc2oc1=O)N(Cc1cccs1)Cc1ccccc1Cl,7.6,6.6,-14.1,-2.67,-7.12*,-1.7
Cc1ccc(S(=O)(=O)N2CCC(=O)N(C(COCc3ccc(C(F)(F)F)cc3)Cc3ccccc3)CC2)cc1 (stereo unspecified),.,.,.,.,1.14,.
N#Cc1ccc(-c2ccc3c(c2)OCO3)nc1SCC(=O)OCc1ccccc1,4.5,-2.4,-8.4,1.62,-4.64*,-14.6
Cc1cccc(OCc2nc(C#N)c(NCc3ccc4c(c3)OCO4)o2)c1,12.6,-2.5,-2.4,1.42,-6.8*,11.3
COC(=O)c1sccc1NC(=O)CSc1nnnn1-c1ccccc1C,0.2,0.5,-0.8,-2.05,-0.509,16.9
CN1CC2=Cc3ccccc3OC23Oc2ccccc2C=C3C1,3.8,-3.0,-2.9,-0.72,2.17,-3.7
C(=C/c1ccnc2nc(SC/C=C/c3ccccc3)nn12)/c1ccccc1,-3.6,-5.8,-1.1,-3.02*,-0.361,-32.2
C=C(C)c1cccc(C(C)(C)NC(=O)N(Cc2ccccc2)Cc2ccco2)c1,5.7,0.5,-1.5,-1.8,.,-10.9
Cc1cccc(/C(N)=N/OC(=O)CCc2ccccc2)c1,8.4,9.3,-1.4,0.5,0.0248,10.6
COc1ccccc1NC(=O)CN(c1ccc(C)cc1)S(=O)(=O)c1c(C)n[nH]c1C,17.3,7.0,-7.1,-2.76,-1.41,-6.0
Cc1c(C(=O)OC2CCCCC2)sc2nc[nH]c(=O)c12,24.2,0.7,68.3*,-0.2,-2.32,-1.3
N#CC1=C(N)OC2=C(CC/C2=C\c2ccccc2)C1c1ccccc1 (stereo unspecified),135.6*[fluorescence artefact?],-3.7,-8.8,-1.35,.,-86.1
COC(=O)c1c[nH]n2c(=O)cc(CCl)nc12,7.3,4.1,-11.7,-0.23,-0.00273,-9.0
CC(C)n1c(C(=O)OCC(=O)NCc2ccc3c(c2)OCO3)cc2sccc21,17.2,4.8,5.5,-1.36,-3.26*,-1.0
O=C(C1CCCN(S(=O)(=O)c2ccc(F)cc2)C1)N(Cc1cccs1)C1CC1 (stereo unspecified),.,.,.,-0.73,-4.08*,.
